The values below come from ChEMBL document CHEMBL1926667, “The synthesis of 2-nitroaryl-1,2,3,4-tetrahydroisoquinolines, nitro-substituted 5,6-dihydrobenzimidazo[2,1-a]isoquinoline N-oxides and related heterocycles as potential bioreducible substrates for the enzymes NAD(P)H: quinone oxidoreductase 1 and E. coli nitroreductase” (Bioorg Med Chem Lett, 2011).

A short description of series [1]: Solubility of the compound in 10 mM phosphate buffer with 10% DMSO at pH 7. Format: physicochemical.
Series [2] has as its target NAD(P)H dehydrogenase [quinone] 1 (Homo sapiens) (UniProt P15559). Briefly: Activation of human NQO1 assessed as specific activity per mg of protein at 100 uM by measuring decrease in substrate concentration by HPLC analysis. The method, boiled down:
(§1)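 Reduction by human NQO1 or E. coli NR followed by the disappearance of substrate over time; specific activity is the rate of substrate reduction at 37 °C. Relative activity is the specific activity compared with CB-1954.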

The target is the same in series [3]. Briefly: Activation of human NQO1 assessed as decrease in substrate concentration at 100 uM by HPLC analysis relative to CB-1954. The method, boiled down:
as §1

The subject of series [4] is Escherichia coli. Kind of series: Activation of Escherichia coli nitroreductase assessed as specific activity per mg of protein at 100 uM by measuring decrease in NADH concentration. The method, boiled down: (§2)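 Human NQO1 or E. coli NR reduction followed by the fall in NADH concentration over time; specific activity is the rate of reduction per enzyme at 37 °C. Relative values are the specific activity compared with CB-1954.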

Series [5] has as its system Escherichia coli. Briefly: Activation of Escherichia coli nitroreductase assessed as decrease in NADH concentration at 100 uM relative to CB-1954. The method, boiled down:
as §2

Series [6] concerns Escherichia coli. Briefly: Activation of Escherichia coli nitroreductase assessed as specific activity per mg of protein at 100 uM by measuring decrease in substrate concentration by HPLC analysis. The method, boiled down: as §1
Series [7] relates to Escherichia coli. Kind of series: Activation of Escherichia coli nitroreductase assessed as decrease in substrate concentration at 100 uM by HPLC analysis relative to CB-1954. In a few lines: as §1
Series [8] has as its target NAD(P)H dehydrogenase [quinone] 1 (Homo sapiens) (UniProt P15559). Kind of series: Activation of human NQO1 assessed as specific activity per mg of protein at 50 uM by measuring decrease in substrate concentration by HPLC analysis. In a few lines:
(§3)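 Used for poorly soluble substrates: 50 µM compound in buffer (10 mM phosphate, pH 7) with 10% DMSO, incubated with human NQO1 or E. coli NR at 37 °C. Substrate disappearance was monitored over time. Rates assume a 50 µM starting concentration and no DMSO effect on the enzyme. Relative activity is compared with CB-1954.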

For series [9] the target is unchanged. Briefly: Activation of human NQO1 assessed as specific activity per mg of protein at 50 uM by measuring decrease in substrate concentration by HPLC analysis relative to CB-1954. The method, boiled down: as §3
Series [10] deals with Escherichia coli. Briefly: Activation of Escherichia coli nitroreductase assessed as specific activity per mg of protein at 50 uM by measuring decrease in substrate concentration by HPLC analysis. In a few lines:
as §3

Series [11] deals with Escherichia coli. Kind of series: Activation of Escherichia coli nitroreductase assessed as specific activity per mg of protein at 50 uM by measuring decrease in substrate concentration by HPLC analysis relative to CB-1954. In a few lines:
as §3

Series [12] can be described thus: Solubility of the compound at 100 uM in sodium phosphate buffer with 10% DMSO and 500 uM NADH at pH 7. Type of series: physicochemical. The conditions noted are these: pH 7, 100 µM.

NAD(P)H dehydrogenase [quinone] 1 (Homo sapiens), sequence (P15559 whole entry): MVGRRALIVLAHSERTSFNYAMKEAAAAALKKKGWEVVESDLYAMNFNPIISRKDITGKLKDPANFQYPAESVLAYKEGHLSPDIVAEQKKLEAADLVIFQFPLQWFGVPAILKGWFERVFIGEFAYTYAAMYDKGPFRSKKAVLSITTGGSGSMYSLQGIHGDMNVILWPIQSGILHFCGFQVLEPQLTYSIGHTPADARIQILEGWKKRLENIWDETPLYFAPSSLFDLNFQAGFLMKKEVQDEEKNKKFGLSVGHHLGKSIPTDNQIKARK

Turning to `O=[N+]([O-])c1cc([N+](=O)[O-])c(N2CCc3c(cccc3[N+](=O)[O-])C2)c(C(F)(F)F)c1`, the solubility entry in [1] is recorded as “Insoluble”.

In the case of `O=[N+]([O-])c1ccc2c(c1)-c1n(c3ccc([N+](=O)[O-])cc3[n+]1[O-])CC2`, the Activity in series [2] is under 0.001 µmol/min; in the series with Escherichia coli [4], 1.3 µmol/min. Further, the values for the fold change (FC) (in [3]; in the series on Escherichia coli [5]) were under 0.16 and 0.6, respectively.

On to `O=[N+]([O-])c1ccc(N2CCc3ccccc3C2)c([N+](=O)[O-])c1`, for which the Activity was under 0.001 µmol/min in series [2] and 0.44 µmol/min with Escherichia coli [6]. In addition, the results for the fold change (FC) (in series [3]; in the series with Escherichia coli [7]) were under 0.16 and 0.2, respectively.

With `O=[N+]([O-])c1cc([N+](=O)[O-])c(N2CCc3ccccc3C2)c(C(F)(F)F)c1`, the Activity was 0.11 µmol/min in series [2] and 41.5 µmol/min in the series with Escherichia coli [6]. Besides, the fold change (FC) in series [3] is 17.7; in the series with Escherichia coli [7], 22.3.

As to `O=[N+]([O-])c1cc(C(F)(F)F)c2c(c1)[n+]([O-])c1n2CCc2c-1cccc2[N+](=O)[O-]`, the Activity (in series [2]; in the series on Escherichia coli [6]) was under 0.001 µmol/min each time. Moreover, the fold change (FC) was under 0.16 in series [3] and under 0.001 in the series on Escherichia coli [7].

With `O=C(O)c1cc([N+](=O)[O-])cc([N+](=O)[O-])c1N1CCc2ccccc2C1`, the Activity in [2] stood at 0.011 µmol/min; with Escherichia coli [6], 4.22 µmol/min. The fold change (FC) was determined as 1.8 in [3] and 2.3 with Escherichia coli [7].

Turning to `NC(=O)c1cc2c(cc1[N+](=O)[O-])[n+]([O-])c1n2CCc2ccccc2-1`, the Activity (in [2]; in the series with Escherichia coli [6]) was under 0.001 µmol/min each time. The figures for the fold change (FC) (in [3]; in the series on Escherichia coli [7]) were under 0.16 and under 0.001, respectively.

`NC(=O)c1cc([N+](=O)[O-])cc([N+](=O)[O-])c1N1CCc2ccccc2C1`: the Activity is 0.053 µmol/min in series [2] and 2.82 µmol/min with Escherichia coli [4]. The fold change (FC) in series [3] was found to be 8.6; with Escherichia coli [5] it was 1.5.

With `NC(=O)c1cc([N+](=O)[O-])cc2c1n1c([n+]2[O-])-c2ccccc2CC1`, the Activity was under 0.001 µmol/min in [2] and 1.62 µmol/min in the series with Escherichia coli [4]. Also, the fold change (FC) in series [3] was under 0.16; with Escherichia coli [5], 0.9.

Turning to `NC(=O)c1cc([N+](=O)[O-])c(N2CCc3ccccc3C2)c([N+](=O)[O-])c1`, the Activity (in series [2]; with Escherichia coli [6]) was under 0.001 µmol/min in each case. The fold change (FC) in series [3] is under 0.16; in the series with Escherichia coli [7], under 0.001.

In the case of `NC(=O)c1cc(N2CC2)c([N+](=O)[O-])cc1[N+](=O)[O-]`, in series [2], the Activity (10'-3umol/min) was 6.2. Besides, the Activity in the series with Escherichia coli [6] was found to be 1.86 µmol/min.

Take `O=[N+]([O-])c1ccc2c(c1)CN(c1c([N+](=O)[O-])cc([N+](=O)[O-])cc1C(F)(F)F)CC2`: the Activity is 0.076 µmol/min in series [8] and 2.39 µmol/min in the series on Escherichia coli [10]. Besides, the fold change (FC) in series [9] was 12.3; in the series with Escherichia coli [11], 1.3. Moreover, the solubility result in series [12] was “Insoluble”.

For `NC(=O)c1cc(N2CCc3ccccc3C2)c([N+](=O)[O-])cc1[N+](=O)[O-]`, the Activity amounted to 0.042 µmol/min in [2] and 4.4 µmol/min in the series with Escherichia coli [6]. Moreover, the fold change (FC) in series [3] is 6.8; in the series with Escherichia coli [7], 2.4.

Consider `O=[N+]([O-])c1cnc2c(c1)[n+]([O-])c1n2CCc2ccccc2-1`, for which the Activity in series [2] amounted to 0.17 µmol/min; in the series with Escherichia coli [6], 54 µmol/min. The fold change (FC) in series [3] turned out to be 27.4; in the series on Escherichia coli [7] it was 29.

On to `O=[N+]([O-])c1ccc2c(c1)[n+]([O-])c1n2CCc2ccccc2-1`, for which the Activity in [2] was 0.016 µmol/min; in the series on Escherichia coli [6] it was 0.5 µmol/min. For the same molecule, the results for the fold change (FC) (in series [3]; with Escherichia coli [7]) were 2.6 and 0.3, respectively.

For the molecule `O=[N+]([O-])c1cnc(N2CCc3ccccc3C2)c([N+](=O)[O-])c1`, the Activity in series [2] is 0.013 µmol/min; in the series with Escherichia coli [6], 1.49 µmol/min. The fold change (FC) is 2.1 in [3] and 0.8 in the series on Escherichia coli [7].

Take `O=[N+]([O-])c1ccc2c(c1)[n+]([O-])c1n2CCc2c-1cccc2[N+](=O)[O-]`: the Activity in series [2] was under 0.001 µmol/min; in the series with Escherichia coli [4] it was 1.51 µmol/min. Also, the fold change (FC) in series [3] is under 0.16; in the series on Escherichia coli [5], 0.8.

For the molecule `NC(=O)c1cc2c(cc1[N+](=O)[O-])[n+]([O-])c1n2CCc2c-1cccc2[N+](=O)[O-]`, the Activity (in series [2]; in the series with Escherichia coli [6]) was under 0.001 µmol/min in each case. In addition, the results for the fold change (FC) (in series [3]; with Escherichia coli [7]) were under 0.16 and under 0.001, respectively.

Consider `O=C(O)c1cc([N+](=O)[O-])c(N2CCc3ccccc3C2)c([N+](=O)[O-])c1`, for which the figures for the Activity (in [2]; in the series on Escherichia coli [6]) were under 0.001 µmol/min and 0.02 µmol/min, respectively. Also, the results for the fold change (FC) (in [3]; in the series on Escherichia coli [7]) were under 0.16 and 0.01, respectively.
